The term IC50 denotes the midpoint of a concentration-inhibition curve.

Seven molecules from ChEMBL document CHEMBL1152965, “Synthesis and in vitro antiplasmodial evaluation of 4-anilino-2-trichloromethylquinazolines” (Bioorg Med Chem, 2009) can be followed below.

One series deals with Plasmodium falciparum. As to the kind of experiment: Antimalarial activity as reduced parasitaemia after 48 hrs against chloroquine, pyrimethamine and proguanil-resistant Plasmodium falciparum W2 infected in type A+ human erythrocytes by flow cytometry. The settings on record: W2, 48 h. The class given is functional, organism-based. In general terms: Flow cytometry measures light scatter and fluorescence of single cells or particles in a stream.

Another series concerns K562. As to the kind of experiment: Cytotoxicity against human K562 cells after 72 hrs by flow cytometry. The class given is cell-based. The settings on record: K562, 72 h. An outline of the steps:
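Chemosensitive K562 subline, late log phase, in phenol-red-free RPMI with 10% serum. Compound range added in duplicate (DMSO <0.5%). After 72 h at 37 °C, 6% CO₂, cells stained with propidium iodide and live cells in a 100 µL sample counted by flow cytometry. IC50 from non-linear regression of dose-response curves, mean of three independent experiments.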

The next series relates to HepG2. As to the kind of experiment: Cytotoxicity against human HepG2 cells after 72 hrs by MTT assay. The settings on record: HepG2, 72 h. The class given is cell-based. An outline of the steps:
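HepG2 cells plated in RPMI with 10% FBS and grown 24 h, then exposed to a range of compound concentrations for 72 h at 37 °C, 6% CO₂. MTT (5 mg/mL stock) added for 2 h, formazan dissolved in DMSO and read at 570 nm against 630 nm. Viability expressed as percent of untreated control. CC50 taken from the dose-response curve.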

Series [1] can be described thus: Selectivity index, ratio of IC50 for human K562 cells to IC50 for chloroquine, pyrimethamine and proguanil-resistant Plasmodium falciparum W2. It is filed as toxicity, cell-based. The settings on record: K562 cells (cytotoxicity) versus Plasmodium falciparum W2, read-out: Ratio IC50. An outline of the steps:
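SI = K562 IC50 / W2 IC50. Live cells counted by flow cytometry after propidium iodide stain. IC50 by non-linear regression, mean of three independent experiments.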

Series [2] is described as follows: Selectivity index, ratio IC50 for human HepG2 cells to IC50 for chloroquine, pyrimethamine and proguanil-resistant Plasmodium falciparum W2. The class given is functional. An outline of the steps: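 SI = HepG2 IC50 / W2 IC50. MTT 2 h, formazan dissolved in DMSO, absorbance 570 nm (ref 630 nm). Viability as % of untreated control, IC50 from dose-response curve.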

The subject of the next series is Toxoplasma gondii. As to the kind of experiment: Antitoxoplasmic activity against Toxoplasma gondii tachyzoites infected in HFF assessed as beta-galactosidase activity after 96 hrs by colorimetric microtiter assay. It is filed as functional, organism-based. An outline of the steps:
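Tachyzoites of the PRU-β-Gal strain. 10⁴ HFF cells per well grown to confluence in phenol-red-free RPMI with 10% FCS. Monolayers infected with 2.10³ parasites per well for 3 h, then compounds in DMSO (final <0.5%) added in triplicate. Incubated 96 h at 37 °C, 6% CO₂. CPRG added at 500 µM final for a further 24 h. Read at 570/630 nm, blanked on uninfected wells. IC50 from three independent experiments.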

A further series concerns Leishmania donovani. As to the kind of experiment: Antileishmanial activity against Leishmania donovani HOM/IN/01/2001 promastigotes after 72 hrs by flow cytometry. It is filed as functional, organism-based. The settings on record: HOM/IN/01/2001, 72 h. An outline of the steps: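 GFP-transfected promastigotes, log phase, in M199 with 10% FCS and 500 µg/mL G418, seeded at 10⁵ parasites/mL. Compounds in DMSO (final <0.5% v/v) added in duplicate over a concentration range. Incubated 72 h at 27 °C.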

In series [3] the test system is Salmonella enterica subsp. enterica. As to the kind of experiment: Mutagenic activity in Salmonella Typhimurium TA97a assessed as number of spontaneous and drug-induced revertants after 48 hrs in absence of 4% S9 mixture by Ames test. The class given is toxicity, organism-based. The settings on record: salmonella enterica subsp. enterica serovar typhimurium. An outline of the steps:
(§1)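 Liquid-incubation Ames variant. Tester strains grown overnight in nutrient broth. 5×10^-3 M DMSO solution of compound added to 0.1 mL culture, with or without 4% S9 mix, 1 h at 37 °C with shaking. Top agar added and mixture plated on Vogel-Bonner agar. After 48 h at 37 °C in the dark, revertants per plate counted with a laser colony counter.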

The test system is the same in series [4]. As to the kind of experiment: Mutagenic activity in Salmonella Typhimurium TA97a assessed as number of spontaneous and drug-induced revertants after 48 hrs in presence of 4% S9 mixture by Ames test. It is filed as toxicity, organism-based. The settings on record: salmonella enterica subsp. enterica serovar typhimurium. An outline of the steps: as §1
On the technique in general: The Ames test detects mutagens through reverse mutation in bacteria.

For series [5] the test system is unchanged. Put plainly: Mutagenic activity in Salmonella Typhimurium TA98 assessed as number of spontaneous and drug-induced revertants after 48 hrs in absence of 4% S9 mixture by Ames test. It is filed as toxicity, organism-based. The settings on record: salmonella enterica subsp. enterica serovar typhimurium. Summed up: as §1
The test system is the same in series [6]. Put plainly: Mutagenic activity in Salmonella Typhimurium TA98 assessed as number of spontaneous and drug-induced revertants after 48 hrs in presence of 4% S9 mixture by Ames test. The settings on record: salmonella enterica subsp. enterica serovar typhimurium. The class given is toxicity, organism-based. An outline of the steps:
as §1

Series [7] shares this test system. Put plainly: Mutagenic activity in Salmonella Typhimurium TA100 assessed as number of spontaneous and drug-induced revertants after 48 hrs in presence of 4% S9 mixture by Ames test. It is filed as toxicity, organism-based. The settings on record: salmonella enterica subsp. enterica serovar typhimurium. Summed up:
as §1

Series [8] has the same test system. Put plainly: Mutagenic activity in Salmonella Typhimurium TA102 assessed as number of spontaneous and drug-induced revertants after 48 hrs in absence of 4% S9 mixture by Ames test. The class given is toxicity, organism-based. The settings on record: salmonella enterica subsp. enterica serovar typhimurium. An outline of the steps:
as §1

Series [9] has the same test system. Put plainly: Mutagenic activity in Salmonella Typhimurium TA102 assessed as number of spontaneous and drug-induced revertants after 48 hrs in presence of 4% S9 mixture by Ames test. It is filed as toxicity, organism-based. The settings on record: salmonella enterica subsp. enterica serovar typhimurium. Summed up: as §1

As for `ClC(Cl)(Cl)c1nc(Nc2cccc(Br)c2)c2ccccc2n1`, the IC50 with Plasmodium falciparum was 2.2 µM; with K562, over 50 µM; with HepG2, over 100 µM; with Toxoplasma gondii, over 50 µM; with Leishmania donovani, over 50 µM. The selectivity ratio in series [1] is over 22.7. In series [2], the “Ratio IC50” value is recorded as over 45.5. For the same molecule, the Activity entry in series [3], in series [4], in series [5], in series [6], in [7] and in series [8] was “Not Active” in each case. Moreover, the Activity result in series [9] is reported as “Not Active”.

As to `Clc1cccc(Nc2nc(C(Cl)(Cl)Cl)nc3ccccc23)c1`, the IC50 with Plasmodium falciparum is 1.7 µM; in the series on K562, over 50 µM; with HepG2, over 100 µM; in the series on Toxoplasma gondii, over 50 µM; with Leishmania donovani, over 50 µM. Moreover, in [1], the selectivity ratio is over 29.4. Besides, the “Ratio IC50” value in series [2] is reported as over 58.8. Also, the Activity entry in series [3], in series [4], in series [5], in series [6], in series [7] and in series [8] was “Not Active” each time. Also, the Activity result in [9] was “Not Active”.

On to `C[C@@H]1[C@H](O)[C@@H](C)/C=C/C=C/C=C/C=C/C=C/C=C/C=C/[C@H](O[C@@H]2O[C@H](C)[C@@H](O)[C@H](N)[C@@H]2O)C[C@@H]2O[C@](O)(C[C@@H](O)C[C@@H](O)[C@H](O)CC[C@@H](O)C[C@@H](O)CC(=O)O[C@H]1C)C[C@H](O)[C@H]2C(=O)O` [AMPHOTERICIN B], for which the IC50 stood at 17 µM with K562, 10 µM in the series with HepG2 and 0.08 µM in the series with Leishmania donovani.

`CCc1nc(N)nc(N)c1-c1ccc(Cl)cc1` [PYRIMETHAMINE]: the figures for the IC50 with K562, in the series with HepG2 and with Toxoplasma gondii were 5 µM, 30 µM and 2 µM, respectively.

On to `ClC(Cl)(Cl)c1nc(NC2CCCCCC2)c2ccccc2n1`, for which the IC50 is 5.1 µM in the series on Plasmodium falciparum, over 50 µM in the series on K562 and 19 µM in the series on HepG2. Moreover, the selectivity ratio in series [1] is over 9.8. Also, the “Ratio IC50” value in [2] was determined as 3.7.

`Clc1ccc(Nc2nc(C(Cl)(Cl)Cl)nc3ccccc23)cc1Cl`: the IC50 in the series on Plasmodium falciparum was 5 µM; in the series with K562, 9 µM; in the series with HepG2 it was 8 µM. Also, the selectivity ratio in series [1] worked out at 1.8. Moreover, in [2], the “Ratio IC50” value was 1.6.

On to `C[C@H]1c2cccc(O)c2C(=O)C2=C(O)[C@]3(O)C(=O)C(C(N)=O)=C(O)[C@@H](N(C)C)[C@@H]3[C@@H](O)[C@@H]21.O` [DOXYCYCLINE], for which the IC50 with Plasmodium falciparum was 6.5 µM; with K562, 15 µM; with HepG2, 20 µM. Moreover, the selectivity ratio in series [1] is 2.3. For the same molecule, in [2], the “Ratio IC50” value is recorded as 3.1.
